Several values for one entry are separate records, joined by “and”; a condition that tells them apart may be missing. Equal entries are not always repeated. Where two headings read alike, the source gives them in different places.
Experiments:
[1] = system: Japanese patients with pulmonary arterial hypertension; conditions: lowest value among 5, 15, or 30 min after inhalation at Week 12, IBUKI study; cited from earlier work
[2] = system: Japanese patients with pulmonary arterial hypertension; experiment: NT-proBNP levels; format: in vivo, human
How it was run: (§1)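 Multicentre, non-randomised, single-arm study: 12-week main period plus 40-week extension. Nebulised test compound given as 0.6 mg/mL at 6 µg/breath, starting 3 breaths (18 µg)/session four times daily. Patients 18–75 y with PAH; stable background ERA/PDE5 inhibitor/sGC stimulator allowed; no other prostacyclin-pathway drugs. Secondary endpoints reported as change from baseline.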

[3] = Plasma pharmacokinetics in Japanese PAH patients; format: in vivo, human
[4] = system: Japanese patients with pulmonary arterial hypertension; experiment: Hemodynamic measurements by right heart catheterization; format: in vivo, human
How it was run: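 RHC at baseline and Week 12, pre-inhalation and 15 and 30 min after inhaling test compound (6 µg/breath, starting 3 breaths four times daily). CO by thermodilution or indirect Fick per site, with the same method per patient. PVR = (mPAP−PAWP)/CO; PVRI = (mPAP−PAWP)/cardiac index (CO/BSA). Lower of 15/30-min PVRI taken as Week-12 "best". Significance: 95% CI of mean change excluding 0.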

[5] = system: Japanese patients with pulmonary arterial hypertension; experiment: Safety: adverse events and safety parameters over 52 weeks; format: in vivo, human
How it was run: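 Over the 52 weeks of nebulised test compound (6 µg/breath, starting 3 breaths four times daily), AEs were coded by MedDRA v24.0 preferred term. Monitoring covered clinical laboratory tests, blood pressure, pulse, SpO2, ECG, chest X-ray, pulmonary function, arterial blood gas and body weight. Safety set: patients who received at least one dose.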

[6] = system: Japanese patients with pulmonary arterial hypertension; experiment: Quality of life, Minnesota Living with Heart Failure questionnaire; format: in vivo, human
How it was run: as §1

[7] = Plasma pharmacokinetics in Japanese healthy adults, single inhalation; format: in vivo, human; conditions: 18 and 36 μg inhaled
[8] = system: Japanese patients with pulmonary arterial hypertension; experiment: 6-minute walking distance and Borg Dyspnea Score; format: in vivo, human
How it was run: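 Single-arm, open-label study: test compound nebulised at 6 µg/breath from a 0.6 mg/mL solution, started at 3 breaths (18 µg)/session four times daily. Peak 6MWD taken 10–60 min after inhalation, trough 6MWD at least 4 h post-inhalation. Borg score was a secondary endpoint. Change from baseline; significance taken as a two-sided 95% CI excluding 0.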

[9] = 54 μg inhaled, non-Japanese PAH patients; cited from earlier work
[10] = system: Japanese patients with pulmonary arterial hypertension; experiment: Time to clinical worsening; format: in vivo, human
How it was run: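 Clinical worsening was defined as death, transplantation, hospitalisation for worsening PAH, or start of additional PAH-specific therapy. Followed during the 12-week main and 40-week long-term periods of open-label nebulised test compound (6 µg/breath, starting 3 breaths/session four times daily), in addition to background ERA and/or PDE5 inhibitor/sGC stimulator.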

[11] = system: Japanese patients with pulmonary arterial hypertension; experiment: WHO functional class; format: in vivo, human
How it was run: as §1

[12] = system: Japanese patients with pulmonary arterial hypertension; conditions: baseline to week 16, study of selexipag in Japan; cited from earlier work
[13] = human, plasma, inhaled or intranasal, 54 ug
[14] = Week 12, 15 min post-inhalation, n = 17
[15] = Week 12, 30 min post-inhalation, n = 17
[16] = Week 12, post-inhalation best, n = 17
[17] = Week 12, pre-inhalation (trough treprostinil level), n = 17
[18] = Week 12, pre-inhalation, n = 17
[19] = over 52 weeks, n = 17, listed as treprostinil

CC#CCC(C)[C@H](O)/C=C/[C@@H]1[C@H]2C/C(=C/CCCC(=O)O)C[C@H]2C[C@H]1O (stereo partly drawn) [iloprost]
Best change from baseline in mPAP [1]: −6.75 mmHg

CCCCC[C@H](O)CC[C@@H]1[C@H]2Cc3cccc(OCC(=O)O)c3C[C@H]2C[C@H]1O [inhaled treprostinil, Treprostinil]
Mean change from baseline in NT-proBNP level ([2]; Week 6): -34.6 ± 100.0 pg/mL
Mean change from baseline in NT-proBNP level ([2]; Week 12): -35.5 ± 165.5 pg/mL
Mean change from baseline in NT-proBNP level ([2]; Week 52): -77.1 ± 194.1 pg/mL
MRT [3, 13]: 55.8 ± 10.2 min
Vd/F [3, 13]: 76.7 ± 52.2 L
k el [3, 13]: 0.000272 s⁻¹
Time detectable in the plasma after inhalation ([3]; nine breaths (54 μg) four times daily): approximately 4 h
Best change from baseline in PVRI at Week 12 ([4]; 13 patients receiving a combination of an ERA and a PDE5 inhibitor/sGC stimulator): −36.7 ± 25.0%
CO [4, 14]: 4.9 ± 1.6 L/min
Cardiac index [4, 14]: 3.0 ± 0.9 L/min/m^2
PAWP [4, 14]: 9.4 ± 4.2 mmHg
PVR [4, 14]: 4.5 ± 1.8 Wood units
PVRI [4, 14]: 7.4 ± 2.8 Wood units·m^2
SVR [4, 14]: 17.8 ± 6.5 Wood units
SVRI [4, 14]: 28.8 ± 9.5 Wood units·m^2
SvO2 [4, 14]: 71.3 ± 5.6%
mPAP [4, 14]: 30.5 ± 10.1 mmHg
mRAP [4, 14]: 4.5 ± 3.1 mmHg
CO [4, 15]: 5.0 ± 1.5 L/min
Cardiac index [4, 15]: 3.0 ± 0.9 L/min/m^2
PAWP [4, 15]: 8.9 ± 3.9 mmHg
PVR [4, 15]: 4.4 ± 2.0 Wood units
PVRI [4, 15]: 7.3 ± 3.1 Wood units·m^2
SVR [4, 15]: 17.7 ± 6.2 Wood units
SVRI [4, 15]: 28.7 ± 9.2 Wood units·m^2
SvO2 [4, 15]: 70.0 ± 5.8%
mPAP [4, 15]: 30.1 ± 10.3 mmHg
mRAP [4, 15]: 4.8 ± 3.3 mmHg
CO [4, 16]: 5.1 ± 1.7 L/min
Cardiac index [4, 16]: 3.1 ± 0.9 L/min/m^2
PAWP [4, 16]: 8.5 ± 4.0 mmHg
PVR [4, 16]: 4.2 ± 1.9 Wood units
PVRI [4, 16]: 6.9 ± 2.9 Wood units·m^2
SVR [4, 16]: 17.5 ± 6.4 Wood units
SVRI [4, 16]: 28.4 ± 9.4 Wood units·m^2
SvO2 [4, 16]: 71.5 ± 5.5%
mPAP [4, 16]: 29.8 ± 9.9 mmHg
mRAP [4, 16]: 4.4 ± 3.0 mmHg
Change from baseline in PVR [4, 17]: −19.6 ± 26.8%
Change from baseline in PVRI [4, 17]: −19.2 ± 26.8%
Change from baseline in mPAP [4, 17]: −4.0 ± 6.1 mmHg
CO [4, 18]: 4.6 ± 1.3 L/min
Cardiac index [4, 18]: 2.8 ± 0.8 L/min/m^2
PAWP [4, 18]: 8.8 ± 4.1 mmHg
PVR [4, 18]: 5.7 ± 2.2 Wood units
PVRI [4, 18]: 9.3 ± 3.1 Wood units·m^2
SVR [4, 18]: 19.5 ± 6.2 Wood units
SVRI [4, 18]: 31.7 ± 8.7 Wood units·m^2
SvO2 [4, 18]: 71.2 ± 5.3%
mPAP [4, 18]: 34.1 ± 9.8 mmHg
mRAP [4, 18]: 5.0 ± 3.5 mmHg
Best change from baseline in PVRI at Week 12 ([4]; one patient who was treatment-naïve): −54.7%
% Change from baseline to Week 12 in CO ([4]; post-inhalation best, n = 17): 18.3 ± 20.0 (8.0 to 28.6) %
% Change from baseline to Week 12 in PAWP ([4]; post-inhalation best, n = 17): 24.2 ± 60.9 (−7.1 to 55.5) %
% Change from baseline to Week 12 in PVR ([4]; post-inhalation best, n = 17): −39.7 ± 25.6 (−52.9 to −26.5) %
% Change from baseline to Week 12 in PVRI (primary endpoint) ([4]; post-inhalation best, n = 17): −39.4 ± 25.5 (−52.6 to −26.3) %
% Change from baseline to Week 12 in SVR ([4]; post-inhalation best, n = 17): −15.3 ± 24.0 (−27.7 to −3.0) %
% Change from baseline to Week 12 in SVRI ([4]; post-inhalation best, n = 17): −14.8 ± 24.4 (−27.4 to −2.3) %
% Change from baseline to Week 12 in SvO2 ([4]; post-inhalation best, n = 17): 2.7 ± 5.8 (−0.3 to 5.7) %
% Change from baseline to Week 12 in cardiac index ([4]; post-inhalation best, n = 17): 17.8 ± 20.3 (7.3 to 28.2) %
% Change from baseline to Week 12 in mPAP ([4]; post-inhalation best, n = 17): −21.7 ± 19.7 (−31.9 to −11.6) %
% Change from baseline to Week 12 in mRAP ([4]; post-inhalation best, n = 17): −0.3 ± 57.0 (−31.9 to 31.2) %
Change from baseline to Week 12 in PVR ([4]; post-inhalation best, n = 17): −2.9 ± 2.0 (−4.0 to −1.9) Wood units
Change from baseline to Week 12 in PVRI ([4]; post-inhalation best, n = 17): −4.7 ± 3.0 (−6.2 to −3.1) Wood units·m^2
Change from baseline to Week 12 in SVR ([4]; post-inhalation best, n = 17): −3.3 ± 4.4 (−5.6 to −1.1) Wood units
Change from baseline to Week 12 in SVRI ([4]; post-inhalation best, n = 17): −5.3 ± 7.3 (−9.1 to −1.5) Wood units·m^2
Change from baseline to Week 12 in mPAP ([4]; post-inhalation best, n = 17): −8.3 ± 6.8 (−11.8 to −4.8) mmHg
Best change from baseline in PVRI at Week 12 ([4]; three patients receiving an ERA): −46.0 ± 35.1%
AE related to treprostinil: cough ([5]; 52-week period): 47.1%
AE related to treprostinil: headache ([5]; 52-week period): 58.8%
AE related to treprostinil: hot flush ([5]; 52-week period): 23.5%
AE related to treprostinil: throat irritation ([5]; 52-week period): 29.4%
Intensity of AEs ([5]; all AEs, 52-week period): mild‐moderate intensity
Tolerability ([5]; four times daily in Japanese patients with PAH): well tolerated
AE related to treprostinil: Blood pressure decreased ([5]; over 52 weeks, n = 17): 2 (11.8) n (%)
AE related to treprostinil: Diarrhoea ([5]; over 52 weeks, n = 17): 2 (11.8) n (%)
AE related to treprostinil: Dizziness ([5]; over 52 weeks, n = 17): 2 (11.8) n (%)
AE related to treprostinil: Head discomfort ([5]; over 52 weeks, n = 17): 3 (17.6) n (%)
AE related to treprostinil: Hot flush ([5]; over 52 weeks, n = 17): 4 (23.5) n (%)
AE related to treprostinil: Nausea ([5]; over 52 weeks, n = 17): 3 (17.6) n (%)
AE related to treprostinil: Oropharyngeal discomfort ([5]; over 52 weeks, n = 17): 3 (17.6) n (%)
AE related to treprostinil: Oropharyngeal pain ([5]; over 52 weeks, n = 17): 2 (11.8) n (%)
AE related to treprostinil: Pyrexia ([5]; over 52 weeks, n = 17): 2 (11.8) n (%)
AE related to treprostinil: cough ([5]; over 52 weeks, n = 17): 8 (47.1) n (%)
AE related to treprostinil: headache ([5]; over 52 weeks, n = 17): 10 (58.8) n (%)
AE related to treprostinil: throat irritation ([5]; over 52 weeks, n = 17): 5 (29.4) n (%)
Deaths ([5]; over 52 weeks, n = 17): no deaths
Deaths [5, 19]: 0 n (%)
Total patients with at least one AE [5, 19]: 17 n (%) and 17 (100.0) n (%)
Total patients with at least one AE related to treprostinil [5, 19]: 17 n (%) and 17 (100.0) n (%)
Mean change from baseline in MLWHF global score ([6]; Week 12): −6.6 ± 12.1
Mean change from baseline in MLWHF global score ([6]; Week 52): −5.8 ± 13.4
Mean C max, Japanese vs non-Japanese healthy adults [7]: 1.2 fold
Mean change from baseline in trough 6MWD ([8]; Week 12): +17.8 ± 35.5 m
Change from baseline in Borg Dyspnea Score ([8]; Weeks 6, 12, and 52): No significant changes
Geometric mean C max [9]: 1.02 ng/mL
Add-on therapy with a PDE5 inhibitor/sGC stimulator ([10]; long-term treatment period, patients who had been receiving an ERA): two patients
Needed additional PAH-specific therapy ([10]; main treatment period (12 weeks)): no patient
Death, transplantation, or hospitalization due to worsening PAH ([10]; throughout the 52 weeks): no patient
WHO functional class improved ([11]; Week 12): four
WHO functional class I ([11]; Week 12 (n = 17)): 1 (5.9) n (%)
WHO functional class II ([11]; Week 12 (n = 17)): 13 (76.5) n (%)
WHO functional class III ([11]; Week 12 (n = 17)): 3 (17.6) n (%)
WHO functional class I ([11]; Week 52 (n = 16)): 2 (12.5) n (%)
WHO functional class II ([11]; Week 52 (n = 16)): 12 (75.0) n (%)
WHO functional class III ([11]; Week 52 (n = 16)): 2 (12.5) n (%)
WHO functional class shift II -> I ([11]; baseline to Week 12 (n = 17)): 1 (5.9) n (%)
WHO functional class shift II -> II ([11]; baseline to Week 12 (n = 17)): 10 (58.8) n (%)
WHO functional class shift III -> II ([11]; baseline to Week 12 (n = 17)): 3 (17.6) n (%)
WHO functional class shift III -> III ([11]; baseline to Week 12 (n = 17)): 3 (17.6) n (%)
WHO functional class shift II -> I ([11]; baseline to Week 52 (n = 16)): 2 (12.5) n (%)
WHO functional class shift II -> II ([11]; baseline to Week 52 (n = 16)): 9 (56.3) n (%)
WHO functional class shift III -> II ([11]; baseline to Week 52 (n = 16)): 3 (18.8) n (%)
WHO functional class shift III -> III ([11]; baseline to Week 52 (n = 16)): 2 (12.5) n (%)
Deterioration of WHO functional class ([11]; throughout the 52 weeks): no patient

CC(C)N(CCCCOCC(=O)NS(C)(=O)=O)c1cnc(-c2ccccc2)c(-c2ccccc2)n1 [selexipag]
Change from baseline in mPAP [12]: −3.1 mmHg

— publication PMC9906001 (Pulmonary Circulation, 2023)
